Measured values published in ChEMBL document CHEMBL1139327, “Synthesis and biological properties of Pachastrissamine (jaspine B) and diastereoisomeric jaspines” (2009).
The source made the active and inactive calls. The rule behind the calls is not given here.

Legend:
[1] = tested on: A549; test: Cytotoxicity against human A549 cells after 24 hrs by MTT assay in presence of 3-methyladenine; assay type: functional
How it was run: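 A549 (HAM F12/glutamine, 10% FBS, 37 °C, 5% CO2) pretreated 2 weeks with 10 mM 3-MA in flask, medium changed every 2 days. Then 10^5 cells/well seeded in medium with 3-MA plus compounds at 0.02–400 μM final (ethanol vehicle, 0.1%), 24 h. Viability by MTT, LD50 derived. Means SD, three independent experiments, triplicates.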

[2] = tested on: A549; test: Cytotoxicity against human A549 cells assessed as PI positive cells after 24 hrs by flow cytometry; assay type: functional, cell-based
How it was run: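 A549 cells exposed 24 h to a range of compound concentrations, harvested by brief trypsinization, double-stained with Alexa Fluor 488 annexin V and propidium iodide, analysed by flow cytometry; percentage of cells positive for annexin V, PI or both scored against untreated control.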

[3] = tested on: A549; test: Cytotoxicity against human A549 cells after 24 hrs by MTT assay; assay type: functional; conditions: A549, 24 h, read-out: LD50 (the source's name)
How it was run: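 Human alveolar epithelial A549 cells (ATCC) grown in HAM F12 with glutamine plus 10% FBS at 37 °C, 5% CO2. Seeded at 10^5 cells/well; after 24 h, medium renewed and compounds (ethanol stocks; vehicle control 0.1% ethanol) added to final 0.02–400 µM for 24 h. Viable cells by MTT; LD50 from concentration–response; means of three independent experiments with triplicates.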

[4] = tested on: A549; test: Cytotoxicity against human A549 cells after 24 hrs by MTT assay in absence of 3-methyladenine; assay type: functional
How it was run: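 A549 (ATCC) grown in HAM F12 with glutamine + 10% FBS, 37 °C, 5% CO2. Seeded 10^5 cells/well, medium renewed after 24 h, then exposed 24 h to 0.02–400 μM final (ethanol stock; 0.1% ethanol vehicle control). Viable cells by MTT; LD50 taken from curves. Means SD, three independent experiments in triplicate.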

[5] = tested on: A549; test: Induction of 3-methyladenine-inhibited autophagy in human A549 cells assessed as increase in ceramide levels

Row | Compound | Activity [1] | Activity [2] | CC50 [3] | Activity [4] | Activity [5]
1 | CCCCCCCCCCCCCC[C@@H]1OC[C@H](N)[C@H]1O | inactive | Dose-dependent effect | 1500 nM |  | 
2 | CCCCCCCCCCCCCC[C@H](O)[C@@H](O)[C@@H](N)CO | 29.4 µM |  |  | 28.2 µM | 
3 | CCCCCCCCCCCCCC[C@H]1OC[C@H](N)[C@@H]1O [2-EPI JASPINE B] | inactive | Dose-dependent effect | 1250 nM |  | 
4 | CCCCCCCCCCCCCC[C@H]1OC[C@H](N)[C@H]1O | inactive | Dose-dependent effect | 2500 nM |  | 
5 | CCCCCCCCCCCCCC[C@@H]1OC[C@H](N)[C@@H]1O [PACHASTRISSAMINE] | inactive | Dose-dependent effect | 130 nM |  | Dose-dependent effect
